Measurements as given in ChEMBL document CHEMBL4334446, “Evaluating the effects of fluorine on biological properties and metabolic stability of some antitubulin 3-substituted 7-phenyl-pyrroloquinolinones” (Eur J Med Chem, 2019).
Calls of active or inactive are those of the source. The rule behind the calls is not given here.

Key:
MDA-MB-468 = test: Growth inhibition of human MDA-MB-468 cells incubated for 72 hrs by MTT assay; format: functional; conditions: MDA-MB-468, 72 h
A-375 [1] = test: Induction of cell cycle arrest in human A375 cells assessed as reduction in cell population at S phase at 50 to 100 nM incubated for 24 hrs by PI staining based flow cytometric analysis; format: functional
How it was run: (§1)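 A375 and A2058 melanoma cells were treated 24 h. Cells were fixed in ice-cold 70% ethanol, then given lysis buffer with RNase A and 0.1% Triton X-100 and stained with PI. Phase distribution came from flow cytometric DNA histograms. Mean ± SEM of two independent experiments.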

A-375 [2] = test: Induction of cell cycle arrest in human A375 cells assessed as reduction in cell population at G1 phase at 50 to 100 nM incubated for 24 hrs by PI staining based flow cytometric analysis; format: functional; how it was run: as §1
HeLa [3] = test: Cell cycle arrest in human HeLa cells assessed as decrease in cdc25c protein expression level at 50 to 100 nM incubated for 24 hrs by western blot analysis; format: functional, cell-based
How it was run: (§2)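 HeLa cells were exposed for set times, including 24 and 48 h, then washed in cold PBS and lysed on ice for 30 min. Lysates were cleared at 15000 × g at 4 °C. 10 µg protein was run by SDS-PAGE and transferred to PVDF. Blots were probed 2 h at room temperature with primary antibodies, then peroxidase secondary antibodies, and detected by ECL. Membranes were reprobed for actin as loading control.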

HeLa [4] = test: Cell cycle arrest in human HeLa cells assessed as disappearance in cdc25c protein expression at 50 to 100 nM incubated for 48 hrs by western blot analysis; format: functional, cell-based; how it was run: as §2
HeLa [5] = test: Induction of apoptosis in human HeLa cells at 50 nM incubated for 24 to 48 hrs by annexin-V FITC and PI staining based flow cytometric analysis; format: functional, cell-based
How it was run: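 HeLa cells were treated 24 or 48 h, then harvested and double-stained with annexin-V-FITC and PI for flow cytometry. Populations were separated as live, early apoptotic, late apoptotic and necrotic. Mean ± SEM of three independent experiments.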

HeLa [6] = test: Induction of ROS generation in human HeLa cells at 100 nM incubated for 12 to 24 hrs by H2DCFDA staining based flow cytometric analysis; format: functional, cell-based
How it was run: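 HeLa cells were treated 6, 12, 24 and 48 h, then stained with H2-DCFDA. ROS fluorescence was read by flow cytometry. Mean ± SEM of three independent experiments.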

B16-BL6 = test: Growth inhibition of mouse B16-BL6 cells incubated for 72 hrs by MTT assay; format: functional; conditions: B16-BL6, 72 h
[7] = Toxicity in C57BL/6 mouse allografted with mouse B16-BL6 cells assessed as change in body weight at 3 to 7.5 mg/kg, ip administrated every other day; format: organism-based; conditions: in vivo
How it was run: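 Male six-week-old C57BL/6 mice were given BL6-B16 murine melanoma cells subcutaneously in the dorsolateral flank in PBS. Once tumours reached about 100 mm³, mice were randomised and dosed intraperitoneally every other day with 3.0 or 7.5 mg/kg in DMSO, or vehicle alone. Body weight change was followed; 5 animals per group, mean ± SEM.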

[8] = Metabolic stability in human liver microsomes at 10 uM incubated for 60 mins in absence of NADPH by HPLC analysis; format: ADME, Microsome; conditions: 1 h
How it was run: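 Compound at 10 μM final was incubated at 37 °C with pooled mixed-gender HLMs (1 mg/mL) in 0.1 M KH₂PO₄ pH 7.4, NADPH omitted, for 0 or 60 min. Reaction was started by adding microsomes after 3-min equilibration and stopped with ice-cold acetonitrile. Supernatant was analysed by HPLC-fluorescence. Percent remaining at 60 min is relative to 0 min; mean ± SD, n = 3.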

[9] = Metabolic stability in NADPH-supplemented human liver microsomes assessed as parent compound remaining at 37 degC incubated for 30 mins; format: ADME, Microsome; conditions: read-out: Stability
How it was run: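 Compound (10 µM) was incubated at 37 °C with 0.5 mg/mL pooled HLMs and 1 mM NADPH in 0.1 M KH2PO4 pH 7.4, sampled at 0, 2, 5, 15 and 30 min. Controls without NADPH, or buffer only, ran 0 and 30 min. Parent was quantified by HPLC-fluorescence as % of the 0 min level, n = 3. t1/2 = 0.693/k, with k from regression of ln % remaining versus time.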

[10] = Drug metabolism in human liver microsomes at 10 uM incubated for 60 mins in presence of NADPH by HPLC analysis; format: ADME, Microsome; conditions: 1 h
How it was run: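 Compound (10 µM) was incubated 0 or 60 min at 37 °C with pooled HLMs (1 mg/mL), with or without 1 mM NADPH, or in buffer only (0.1 M KH2PO4 pH 7.4). Reactions were stopped with ice-cold acetonitrile. Remaining parent was measured by HPLC-fluorescence relative to 0 min; mean ± SD, n = 3.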

[11] = Metabolic stability in human liver microsomes assessed as retention time of the parent compound at 10 uM incubated for 60 mins in presence of NADPH by HPLC analysis; format: ADME, Microsome; conditions: 1 h
How it was run: (§3)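 Compound (10 µM) was incubated with pooled mixed-gender HLMs (0.5 mg protein/mL), 1 mM NADPH and 0.1 M KH2PO4 pH 7.4 for 60 min at 37 °C, aerobic. The reaction was started with microsomes and stopped with ice-cold acetonitrile; controls lacked NADPH. The supernatant went to C8 HPLC with fluorescence detection (ex 344, em 493 nm). Collected peaks were analyzed by ESI+ mass spectrometry.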

[12] = Metabolic stability in human liver microsomes assessed as 7-phenyl-3H-pyrrolo[3,2-f]quinolin-9(6H)-one metabolite formation at 10 uM incubated for 60 mins in presence of NADPH by ESI-MS analysis; format: ADME, Microsome; conditions: 1 h; how it was run: as §3

GI50 (MDA-MB-468)	GI50 (B16-BL6)	Stability [8]	remaining at 0.5 h [9]	Drug metabolism [10]	Retention_time [11]	Drug metabolism [12]	SMILES	Activity (A-375 [1])	Activity (A-375 [2])	inhibition (HeLa [3])	inhibition (HeLa [4])	Activity (HeLa [5])	Activity (HeLa [6])	Activity [7]
22.3 nM	10 nM	–	–	–	–	–	CCn1ccc2c3c(=O)cc(-c4ccccc4F)[nH]c3ccc21	Active	Active	Active	Active	Active	Active	Non-Toxic
–	–	Stable	< 70%	Metabolite_Detected	12.9 min	Metabolite_Detected	CCn1ccc2c3c(=O)cc(-c4ccccc4)[nH]c3ccc21	–	–	–	–	–	–	–
